Experimental data reported in ChEMBL document CHEMBL1137402, “Synthesis and biological evaluation of 2-(3',4',5'-trimethoxybenzoyl)-3-amino 5-aryl thiophenes as a new class of tubulin inhibitors” (J Med Chem, 2006).
Active and inactive are the calls of the source. The rule behind the calls is not given here.

Experiments:
Tubulin = assay: Inhibition of tubulin polymerization; type: functional, Homo sapiens
In short: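 Tubulin assembly assay with tubulin at 10 µM. IC50 taken for inhibition of polymerization.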

MOLT-4 = assay: Antiproliferative activity against human Molt4/C8 cells; type: functional, cell-based
In short: (§1)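 Tumor cell proliferation assay. IC50 is the compound concentration giving 50% inhibition of proliferation, taken from dose-response curves. Reported as mean ± SE from at least three independent experiments.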

L1210 = assay: Antiproliferative activity against mouse L1210 cells; type: functional, cell-based; in short: as §1
Tubulin (Homo sapiens) = Tubulin (Homo sapiens) (UniProt P68371+Q9H4B7+P0DPH7+P68366+Q13509+Q71U36+P04350+Q3ZCM7+P07437+P68363+Q9BQE3+Q6PEY2+Q13885+Q9BVA1+Q9BUF5); assay: Inhibition of [3H]colchicine binding to tubulin at 1 uM; type: protein-complex assay
In short: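 Binding of [3H]colchicine to tubulin. Tubulin at 1 µM, [3H]colchicine at 5 µM, inhibitor at 1 µM. Read-out is percent inhibition of colchicine binding.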

FM3A = assay: Antiproliferative activity against mouse FM3A cells; type: functional, cell-based
CCRF-CEM = assay: Antiproliferative activity against human CEM cells; type: functional, cell-based
HL-60 [1] = assay: Cell cycle arrest in HL60 cells by accumulation at S phase at 8 nM; type: functional, cell-based; conditions: Homo sapiens
In short: (§2)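 HL60 acute myeloblastic leukemia cells exposed to compound for 24 h, then stained with propidium iodide and analyzed by flow cytometry. Populations scored in sub-G0-G1 (apoptotic), G0-G1, S and G2-M phases, relative to untreated control cells.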

HL-60 [2] = assay: Cell cycle arrest in HL60 cells by accumulation at G2/M phase at 40 nM; type: functional, cell-based; conditions: Homo sapiens; in short: as §2
HL-60 [3] = assay: Cell cycle arrest in HL60 cells by accumulation at G2/M phase at 8 nM; type: functional, cell-based; conditions: Homo sapiens; in short: as §2
HL-60 [4] = assay: Induction of apoptosis in HL60 cells by arrest at sub G0/G1 phase at 8 nM; type: functional, cell-based; conditions: Homo sapiens; in short: as §2
HL-60 [5] = assay: Cell cycle arrest in HL60 cells by accumulation at G2/M phase at 15 nM; type: functional, cell-based; conditions: Homo sapiens; in short: as §2
HL-60 [6] = assay: Induction of apoptosis in HL60 cells by arrest at sub G0/G1 phase at 15 nM; type: functional, cell-based; conditions: Homo sapiens; in short: as §2
HL-60 [7] = assay: Cell cycle arrest in HL60 cells by accumulation at G2/M phase at 20 nM; type: functional, cell-based; conditions: Homo sapiens; in short: as §2
HL-60 [8] = assay: Cell cycle arrest at HL60 cells by accumulation at sub G0/G1 phase at 20 nM; type: functional, cell-based; conditions: Homo sapiens; in short: as §2

IC50 (Tubulin) [nM] | IC50 (MOLT-4) [nM] | IC50 (L1210) [nM] | inhibition (Tubulin (Homo sapiens)) [%] | IC50 (CCRF-CEM) [nM] | Structure (SMILES) | IC50 (FM3A) [nM] | other results
1200 | – | – | – | – | COc1cccc(-c2cc(C(=O)c3cc(OC)c(OC)c(OC)c3)c(N)s2)c1 | – | –
1100 | 16 | 18 | 80 | 15 | COc1cc(C(=O)c2sc(-c3ccc(C)cc3)cc2N)cc(OC)c1OC | 16 | –
– | 270 | 260 | – | 290 | COc1cc(C(=O)c2sc(-c3ccc(Cl)c(Cl)c3)cc2N)cc(OC)c1OC | 400 | –
1200 | 5.3 | 11 | 81 | 4.5 | COc1cc(C(=O)c2sc(-c3ccccc3)cc2N)cc(OC)c1OC | 13 | Activity (HL-60 [1]): Active; Activity (HL-60 [2]): Active; Activity (HL-60 [3]): Active; Activity (HL-60 [4]): Active
1200 | 17 | 20 | 76 | 16 | COc1cc(C(=O)c2sc(-c3ccccc3Cl)cc2N)cc(OC)c1OC | 34 | –
970 | 7.5 | 11 | 74 | 5.9 | COc1cc(C(=O)c2sc(-c3cccc([N+](=O)[O-])c3)cc2N)cc(OC)c1OC | 17 | Activity (HL-60 [5]): Active; Activity (HL-60 [6]): Active
640 | 17 | 22 | 81 | 16 | COc1cccc(-c2cc(N)c(C(=O)c3cc(OC)c(OC)c(OC)c3)s2)c1 | 36 | –
1100 | 20 | 40 | 53 | 20 | COc1ccc(-c2cc(N)c(C(=O)c3cc(OC)c(OC)c(OC)c3)s2)cc1OC | 72 | –
1300 | – | – | 77 | – | COc1cc(C(=O)c2cc(-c3ccccc3)sc2N)cc(OC)c1OC | – | –
– | 190 | 400 | – | 150 | COc1cc(C(=O)c2sc(-c3ccc(I)cc3)cc2N)cc(OC)c1OC | 420 | –
1300 | 8.8 | 12 | 81 | 9.6 | COc1cc(C(=O)c2sc(-c3ccsc3)cc2N)cc(OC)c1OC | 3.7 | Activity (HL-60 [7]): Active; Activity (HL-60 [8]): Active
1200 | 8.9 | 9.8 | 80 | 9.4 | COc1cc(C(=O)c2sc(-c3cccs3)cc2N)cc(OC)c1OC | 1.7 | Activity (HL-60 [7]): Active; Activity (HL-60 [8]): Active
1500 | 12 | 20 | 70 | 15 | COc1cc(C(=O)c2sc(-c3ccc(F)cc3)cc2N)cc(OC)c1OC | 16 | –
– | > 10000 | > 10000 | – | > 10000 | COc1cc(C(=O)c2sc(-c3ccc(-c4ccccc4)cc3)cc2N)cc(OC)c1OC | > 10000 | –
– | 250 | 370 | – | 270 | COc1cc(C(=O)c2sc(-c3ccc(C(F)(F)F)cc3)cc2N)cc(OC)c1OC | 540 | –
1100 | – | – | – | – | COc1ccc(-c2cc(C(=O)c3cc(OC)c(OC)c(OC)c3)c(N)s2)cc1 | – | –
– | 110 | 100 | – | 99 | COc1cc(C(=O)c2sc(-c3ccc([N+](=O)[O-])cc3)cc2N)cc(OC)c1OC | 64 | –
– | 88 | 180 | – | 110 | COc1cc(C(=O)c2sc(-c3ccncc3)cc2N)cc(OC)c1OC | 150 | –
1100 | 18 | 45 | 60 | 19 | COc1ccc(-c2cc(N)c(C(=O)c3cc(OC)c(OC)c(OC)c3)s2)cc1 | 31 | –
800 | – | – | 90 | – | COc1cc(C(=O)c2cc(-c3ccc(C)cc3)sc2N)cc(OC)c1OC | – | –
– | 1200 | 2300 | – | 840 | COc1cc(C(=O)c2sc(-c3cc(OC)c(OC)c(OC)c3)cc2N)cc(OC)c1OC | 3500 | –
– | 92 | 100 | – | 86 | COc1cc(C(=O)c2sc(-c3ccc(Br)cc3)cc2N)cc(OC)c1OC | 150 | –
– | 240 | 590 | – | 270 | CCOc1ccc(-c2cc(N)c(C(=O)c3cc(OC)c(OC)c(OC)c3)s2)cc1 | 510 | –
860 | – | – | – | – | COc1cc(C(=O)c2cc(-c3ccc(F)cc3)sc2N)cc(OC)c1OC | – | –
– | 77 | 93 | – | 70 | COc1cc(C(=O)c2sc(-c3ccc(Cl)cc3)cc2N)cc(OC)c1OC | 90 | –

Structure (SMILES) | IC50 (Tubulin) [nM] | IC50 (MOLT-4) [nM] | IC50 (L1210) [nM] | inhibition (Tubulin (Homo sapiens)) [%] | IC50 (CCRF-CEM) [nM] | IC50 (FM3A) [nM] | other results
COc1ccc(/C=C\c2cc(OC)c(OC)c(OC)c2)cc1O [COMBRETASTATIN A4] | – | 1.6 | 2.8 | – | – | – | –
